Reference: ChEMBL document CHEMBL1177650, “Synthesis, structural elucidation and in vitro antiparasitic activity against Trypanosoma cruzi and Leishmania chagasi parasites of novel tetrahydro-1-benzazepine derivatives” (Bioorg Med Chem, 2010)

Tests used:
[1] = Selectivity index, CC50 for african green monkey Vero cells to IC50 for Trypanosoma cruzi 320I01 amastigotes; type: functional
Procedure, shortened: (§1)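 Selectivity index computed as CC50 in Vero cells divided by IC50 against the T. cruzi stage named in the line.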

Trypanosoma cruzi [2] = experiment: Antitrypanosomal activity against Trypanosoma cruzi 320I01 epimastigotes after 72 hrs by haemocytometry; type: functional, organism-based; conditions: 320I01, 72 h
Procedure, shortened: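 Late-phase T. cruzi epimastigotes cultured in LIT medium with hiFCS at 28 °C; threefold serial dilutions (0.3–100 μM) for 72 h at 28 °C, untreated controls. Parasites counted in a haemocytometer; IC50/IC90 by sigmoidal regression; each concentration in triplicate, two experiments.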

[3] = Selectivity index, CC50 for human THP1 cells to IC50 for Leishmania chagasi MHOM/BR/74/PP75 amastigotes; type: functional, THP-1
Procedure, shortened: (§2)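 Selectivity index computed as CC50 in THP-1 cells divided by IC50 against the L. chagasi stage named in the line.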

[4] = Selectivity index, CC50 for human THP1 cells to IC50 for Leishmania chagasi MHOM/BR/74/PP75 promastigotes; type: functional, THP-1; procedure, shortened: as §2
Trypanosoma cruzi [5] = experiment: Antitrypanosomal activity against Trypanosoma cruzi 320I01 amastigotes infected in african green monkey Vero cells after 5 days by Giemsa staining; type: functional, organism-based; conditions: 320I01, Vero, 120 h
Procedure, shortened: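 Vero cells (RPMI, 5% hiSBF, 37 °C, 5% CO2) infected 24 h with tissue-derived T. cruzi trypomastigotes at parasite:cell 10:1. Compound dilutions (top 100 μM) applied 5 days at 37 °C, 5% CO2, medium changed once at day 3. Infected cells scored per 300 cells on methanol-fixed Giemsa preparations; IC50/IC90 by sigmoidal regression; triplicates, two experiments.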

Leishmania chagasi [6] = experiment: Antileishmanial activity against Leishmania chagasi MHOM/BR/74/PP75 promastigotes after 72 hrs by haemocytometry; type: functional, organism-based; conditions: MHOM/BR/74/PP75, 72 h
Procedure, shortened: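 Late-phase L. chagasi promastigotes, grown at 28 °C in RPMI 1640 with hemin, HEPES and 10% hiSBF, exposed to threefold serial dilutions (0.3–100 μM) for 72 h at 28 °C; untreated controls. Growth inhibition from haemocytometer counts; IC50/IC90 by sigmoidal regression; triplicates, repeated twice.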

[7] = Cytotoxicity against human THP1 cells after 72 hrs by MTT assay; type: cell-based; conditions: THP-1 cells
Procedure, shortened: (§3)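 Vero or transformed THP-1 cells incubated with compound (0.3–300 μM) 72 h at 37 °C, 5% CO2; untreated controls. MTT read-out, formazan OD at 580 nm; % cytotoxicity = 100 × (OD control − OD treated)/OD control. CC50/CC90 by sigmoidal regression; triplicates, repeated twice. DMSO stocks 100× concentrated, diluted in medium.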

[8] = Selectivity index, CC50 for african green monkey Vero cells to IC50 for Trypanosoma cruzi 320I01 epimastigote; type: functional; procedure, shortened: as §1
[9] = Cytotoxicity against african green monkey Vero cells after 72 hrs by MTT assay; type: cell-based; conditions: chlorocebus sabaeus; procedure, shortened: as §3
Leishmania chagasi [10] = experiment: Antileishmanial activity against Leishmania chagasi MHOM/BR/74/PP75 amastigotes infected in human THP1 cells after 5 days by Giemsa staining; type: functional, organism-based; conditions: MHOM/BR/74/PP75, THP-1, 120 h
Procedure, shortened: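 THP-1 cells (RPMI, 5% hiSBF, 37 °C, 5% CO2) transformed, then infected 24 h with late-phase L. chagasi promastigotes at parasite:cell 10:1. Treated with compound dilutions (top 100 μM) 5 days at 37 °C, 5% CO2, medium changed once after 3 days. Infected cells counted per 300 cells on methanol-fixed Giemsa slides; IC50/IC90 by sigmoidal regression; triplicates, repeated twice.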

Compound | Selectivity Index [1] | IC50 (Trypanosoma cruzi [2]) [µM] | IC90 (Trypanosoma cruzi [2]) [µM] | Selectivity Index [3] | Selectivity Index [4] | IC50 (Trypanosoma cruzi [5]) [µM] | IC90 (Trypanosoma cruzi [5]) [µM] | IC50 (Leishmania chagasi [6]) [µM] | IC90 (Leishmania chagasi [6]) [µM] | CC50 at 72 h [7] [µM] | CC90 at 72 h [7] [µM] | Selectivity Index [8] | CC50 at 72 h [9] [µM] | CC90 at 72 h [9] [µM] | IC50 (Leishmania chagasi [10]) [µM] | IC90 (Leishmania chagasi [10]) [µM]
O[C@@H]1Cc2cc(Cl)ccc2N[C@H](c2c(F)cccc2Cl)C1 (relative stereo) | >2 | 14.5 | 34.8 | >1 | 2.76 | > 34.1 | > 34.1 | 39.8 | 78.5 | 110 | 214 | 6.36 | 92 | 182 | 73.2 | > 100
O[C@@H]1Cc2ccccc2N[C@H](c2c(Cl)cccc2Cl)C1 (relative stereo) | >4 | 48.9 | > 100 | >3 | >3 | 69.9 | > 100 | > 100 | > 100 | > 300 | > 300 | >6 | > 300 | > 300 | > 100 | > 100
O[C@@H]1Cc2ccccc2N[C@H](c2c(F)cccc2Cl)C1 (relative stereo) | >3 | > 100 | > 100 | >3 | >3 | > 100 | > 100 | > 100 | > 100 | > 300 | > 300 | >3 | > 300 | > 300 | > 100 | > 100
O[C@@H]1Cc2cc(Cl)ccc2N[C@H](c2c(Cl)cccc2Cl)C1 (relative stereo) | >1 | 14.8 | 53 | >1 | 4.06 | > 32.5 | > 32.5 | 14.7 | 30.3 | 59.6 | > 293 | 3.36 | 49.9 | 176 | > 32.5 | > 32.5
O[C@@H]1Cc2cc(Cl)ccc2N[C@H](c2ccccc2Cl)C1 (relative stereo) | >1 | 15.3 | 35.7 | >0.75 | 1.5 | > 100 | > 36.1 | 50.2 | > 100 | 75.5 | > 300 | 6.91 | 106 | > 300 | > 100 | > 100
O[C@@H]1Cc2cc(Cl)ccc2N[C@H](c2ccccc2F)C1 (relative stereo) | >4 | 17.3 | 79.9 | >1 | 2.02 | > 38.1 | > 38.1 | 54.5 | > 100 | 110 | 273 | 10.53 | 182 | > 300 | > 100 | > 100
C[C@@H]1[C@H](O)[C@@H](C)/C=C/C=C/C=C/C=C/C=C/C=C/C=C/[C@H](O[C@@H]2O[C@H](C)[C@@H](O)[C@H](N)[C@@H]2O)C[C@@H]2O[C@](O)(C[C@@H](O)C[C@@H](O)[C@H](O)CC[C@@H](O)C[C@@H](O)CC(=O)O[C@H]1C)C[C@H](O)[C@H]2C(=O)O [AMPHOTERICIN B] | – | – | – | 109.87 | 439.5 | – | – | 0.02 | 0.02 | 8.79 | 34.9 | – | – | – | 0.08 | 0.14
CC1CS(=O)(=O)CCN1/N=C/c1ccc([N+](=O)[O-])o1 (configuration not stated) [NIFURTIMOX] | 26.7 | 2.33 | 23.4 | – | – | 2.3 | 9.06 | – | – | – | – | 26.36 | 61.4 | > 300 | – | –
